Compound activity: PubChem BioAssay, several laboratories
Shown are actives, neighbours in structure and some others; about 2.9% of the full set was active somewhere.
Jurkat viability – reduces viability or proliferation of Jurkat cells; actives 1.2% (n = 56,000); inhibition, % at 4 µM; Jurkat E6.1 viability, ATP luminescence, 48 h; AID 463;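 active means inhibition above the mean inhibition of all tested compounds plus 3 SD, cut at about 28% in these data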
HEK293 NFkB inh – lowers PMA/ionomycin-induced NF-kB signal in HEK293 cells; HEK-293 NF-kB luciferase reporter, luminescence; inhibition, % at 3 µM; actives 0.21% (n = 62,000);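 active means inhibition above the mean of all tested compounds plus 3 SD, cut at about 40% in these data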
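System: NF-kB luciferase reporter HEK-293 cells | Replication: Single test | Control set: DMSO vs reference inhibitor | Evaluation: % inhibition | Schedule: 1 h pretreatment, 16 h stimulation, 37 °C | Probe or stimulus: PMA with ionomycin | Compound dosing: One dose, 3 µM | Detection: Luciferase luminescence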
RORa activator – RORA (human) activation | P35398 | CHO-K1 Gal4-RORA LBD luciferase reporter, luminescence; percent increase over mock-subtracted basal signal | activation, % at 10 µM | actives 1.5% (n = 65,000);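 active means activation above the mean of all tested compounds plus 3 SD, cut at about 49% in these data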
SF-1 act – activators of human nuclear receptor SF-1. AID 522. CHO-K1 Gal4-SF-1 LBD luciferase reporter; % increase over DMSO SF-1-specific signal. activation, % at 10 µM. actives 1.9% (n = 65,000);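 active means activation above the mean activation of all tested compounds plus 3 SD, cut at about 50% in these data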
Target sequence (Q13285 whole entry, looked up, the tested form may be a part): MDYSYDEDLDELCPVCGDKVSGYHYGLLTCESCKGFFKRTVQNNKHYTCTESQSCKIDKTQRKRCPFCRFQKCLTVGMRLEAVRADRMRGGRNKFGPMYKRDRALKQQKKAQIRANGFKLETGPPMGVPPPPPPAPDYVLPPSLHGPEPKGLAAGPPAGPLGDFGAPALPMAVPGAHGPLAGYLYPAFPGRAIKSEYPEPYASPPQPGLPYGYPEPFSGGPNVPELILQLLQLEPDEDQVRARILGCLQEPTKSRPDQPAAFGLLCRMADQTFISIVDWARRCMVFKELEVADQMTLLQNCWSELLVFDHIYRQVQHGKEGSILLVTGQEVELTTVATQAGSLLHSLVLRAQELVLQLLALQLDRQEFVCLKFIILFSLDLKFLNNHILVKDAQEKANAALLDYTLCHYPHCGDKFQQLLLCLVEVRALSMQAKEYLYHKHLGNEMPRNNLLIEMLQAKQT
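System: CHO-K1 cells with Gal4–hSF-1 LBD chimera plus Gal4-driven luciferase; quantity: 4,000 CHO-K1 cells per well; compound: one dose, 10 µM compound, 1% DMSO; times: 20 h compound treatment, 37 °C; measured by: SteadyLite luciferase luminescence; read-out: percent activation versus DMSO; benchmarks: DMSO and mock-transfected background; replicates: one test per compound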
MT1-MMP txn act – MT1-MMP promoter transcription activation. HT1080 MT1-MMP promoter luciferase reporter, luminescence, overnight; stronger effect = higher value. activation factor at 10 µM. actives 0.16% (n = 86,000);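 active means activation factor of at least 2 for MT1-MMP transcription at 10 µM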
Each line names hits and unclear results; the compound was inactive in the other large screens.

O=C(CCCOc1ccc(Cl)cc1Cl)N1CCN(c2ccccn2)CC1	none
O=C(c1ccco1)N1c2ccccc2Sc2ccccc21	none
O=C(NCc1ccc2c(c1)OCO2)c1ccccn1	none
CSCCOC(=O)c1[nH]c2c(c1C)C(=O)CC(c1ccco1)C2 (centres undefined)	Jurkat viability 85.1
O=C(NCCc1c[nH]c2ccccc12)c1cnc2sccn2c1=O	SF-1 act 60
COC(=O)C(NS(C)(=O)=O)(c1c(C)[nH]c2ccccc12)C(F)(F)F (centres undefined)	none
CCc1c(C)nc2ncnn2c1NCCc1ccc(OC)cc1	Jurkat viability 93.1
CC(CC1C(C#N)=C(N)SC(N)=C1C#N)c1ccccc1 (centres undefined)	none
CCCCn1cnc2c(cnn2-c2ccc(F)cc2)c1=O	none (no result: MT1-MMP txn act)
CCCc1nc(-c2ccc(-c3ccc(F)cc3)cc2)no1	SF-1 act 53
COC(=O)[C@@]1(C)C[C@@H]1[C@@H](NC(=O)[C@@]1(C)C[C@@H]1[C@@H](NC(=O)[C@@]1(C)C[C@@H]1[C@@H](NC(=O)[C@@]1(C)C[C@@H]1[C@@H](NC(=O)OCc1ccccc1)c1ccccc1)c1ccccc1)c1ccccc1)c1ccccc1	none (no result: Jurkat viability, HEK293 NFkB inh, RORa activator, SF-1 act)
COC(=O)N1C2(C=CC1(C)C(=O)NCc1ccccn1)CCCCC2 (centres undefined)	none (no result: Jurkat viability, HEK293 NFkB inh, RORa activator, SF-1 act)
CCN(CC)c1ccc(C2C(C(C)=O)C(=O)CC(C)(O)C2C(C)=O)cc1 (centres undefined)	none (no result: Jurkat viability, HEK293 NFkB inh, RORa activator, SF-1 act)
CCN(C(=O)c1ccc(C(C)(C)C)cc1)c1nnc(Cn2nnc3ccccc32)s1	Jurkat viability 101, HEK293 NFkB inh 40
Cc1cc(C(=O)CSc2nnc(-c3cccs3)n2Cc2ccccc2)c(C)n1C	none
Cn1cccc1C(=O)OCc1cc(Cl)cc2c1OCOC2	SF-1 act 60.2
O=C(Nc1ccccc1C(=O)O)c1cccc(F)c1	none (no result: Jurkat viability, HEK293 NFkB inh, RORa activator, SF-1 act)
CCOC(=O)C1=C(C)N(CCCC(=O)N(Cc2ccc3c(c2)OCO3)C(C(=O)NC(C)(C)C)c2ccc3c(c2)OCO3)C(=O)NC1c1ccc(Br)cc1 (centres undefined)	none (no result: Jurkat viability, HEK293 NFkB inh, RORa activator, SF-1 act)
O=C(CSc1nnnn1C1CCCC1)NCc1ccccc1	none (no result: Jurkat viability, HEK293 NFkB inh, RORa activator, SF-1 act)
CCOc1ccc(OCC)c(NC(=O)C2CCN(S(=O)(=O)c3cnc[nH]3)CC2)c1	none
O=C(c1ccco1)N1CCN(C(=O)N2c3ccccc3Sc3ccccc32)CC1	Jurkat viability 98.5
COc1cccc(-c2nnc3sc(-c4ccco4)nn23)c1	SF-1 act 49.6 (no result: Jurkat viability, HEK293 NFkB inh)
COc1ccc(N=CC2=C(O)CCCC2=O)cc1	SF-1 act 52.2
CCC#CCOCC(=O)Nc1ccccc1	none (no result: Jurkat viability, HEK293 NFkB inh, RORa activator, SF-1 act)
COC(=O)[C@H]1C[C@@H]1[C@H](NS(=O)(=O)c1ccc(-c2ccccc2)cc1)c1ccccc1	none (no result: Jurkat viability, HEK293 NFkB inh, RORa activator, SF-1 act)
CCOC(=O)C(C)Oc1cccc2c(=O)n(CC(=O)NCc3ccc4c(c3)OCO4)ccc12 (centres undefined)	Jurkat viability 87 (no result: MT1-MMP txn act)
CC(=O)Nc1ccc2c(c1)OCCO2	none (no result: Jurkat viability, HEK293 NFkB inh, RORa activator, SF-1 act)
CCOc1ccc(-c2[nH]ncc2Oc2ccccc2OC)c(O)c1	none
CCOC(=O)C(C)n1cnc2c(cnn2-c2ccc(Cl)cc2)c1=O (centres undefined)	SF-1 act 70.0
Cc1ccc(NC(=O)c2ccc(OC(=O)c3ccco3)cc2)cc1	RORa activator 51.0, SF-1 act 51.9
CCOc1ccc(NS(=O)(=O)c2ccc3c(c2)oc(=O)n3C)cc1	none
Cn1c(=O)c(C(=O)Nc2cnccn2)c(O)c2ccccc21	RORa activator 52.5
COc1cccc(-c2nnc3sc(-c4cccs4)nn23)c1	SF-1 act 70.0 (no result: Jurkat viability, HEK293 NFkB inh)
COc1ccc(-n2nc3cc(C)c(N)c(Br)c3n2)cc1	RORa activator 50, SF-1 act 64
Cc1cc(NC(=O)CSc2nc(-c3cccs3)cc(C(F)(F)F)n2)no1	Jurkat viability 74
O=C(CSCc1cccc(F)c1)N1CCN(c2ccccc2)CC1	RORa activator 53 (no result: Jurkat viability)
Cc1ccc(-n2nnnc2SCn2nnc3ccccc3c2=O)cc1	none (no result: Jurkat viability, HEK293 NFkB inh, RORa activator, SF-1 act)
CCCc1cc(C(=O)NCc2ccccc2)no1	none
CCOc1ccc2nc(N3CCOCC3)nc(C)c2c1	RORa activator 51
CCC(=O)N1CCCc2cc(S(=O)(=O)N3CCN(c4ccccn4)CC3)ccc21	none
CCCCSc1nsc(NC(C)=O)n1	RORa activator 55.6
Nc1ccc2oc(CCc3ccccc3)nc2c1	RORa activator 144, SF-1 act 79
COc1cc2c(cc1OC)CN(S(=O)(=O)c1ccc3c(c1)OCCO3)CC2	none
COc1ccccc1NC(=O)N(Cc1ccco1)Cc1cc2ccc(C)c(C)c2[nH]c1=O	Jurkat viability 80
O=c1[nH]c2ccccc2c2nc3ccccn3c12	SF-1 act 65
CCN1CCN(Cc2ccc(OCc3ccccc3)cc2)CC1	SF-1 act 57
CC(=O)N1CCc2c(sc(NC(=O)c3ccc4c(c3)OCCO4)c2C#N)C1	Jurkat viability 88, RORa activator 49, SF-1 act 77
c1ccc(-c2ccc(OCCOCCn3cncn3)cc2)cc1	none
O=C(NCc1ccccc1)c1cc(-c2ccco2)on1	none
O=c1c2ccccc2nnn1CSc1nnc2ccccn12	SF-1 act 77.6
Cc1cc(O)c(C(C)C)cc1NS(=O)(=O)c1ccccc1	none
O=C(NCC1CCCO1)c1ccc2nc(N3CCCCC3)sc2c1 (centres undefined)	RORa activator 59.4, SF-1 act 53.9
CCOC(=O)N1CCN(C(=O)c2ccc(N(Cc3ccccc3)S(C)(=O)=O)cc2)CC1	none (no result: Jurkat viability, HEK293 NFkB inh, RORa activator, SF-1 act)
COc1ccccc1NS(=O)(=O)c1ccc(C)c(C(=O)NCC2CCCO2)c1 (centres undefined)	none
O=C(CSCc1ccccc1)N1CCN(c2cccc(C(F)(F)F)c2)CC1	none (no result: Jurkat viability, HEK293 NFkB inh, RORa activator, SF-1 act)
Cc1nc2ccc(NC(=O)N3CCCCC3)cc2s1	SF-1 act 53.7
N#Cc1c(N2CCCC2)nc(N)c2c(N)nc(N3CCCC3)cc12	SF-1 act 50
Cc1occc1-c1nnc(SCC(=O)Nc2ccccc2)n1C(C)c1ccccc1 (centres undefined)	none
CCCS(=O)(=O)c1nnnn1-c1cccc(OC)c1	Jurkat viability 101
COc1ccc(-c2cc(-c3cc(OC)ccc3O)[nH]n2)cc1	none (no result: Jurkat viability, HEK293 NFkB inh, RORa activator, SF-1 act)
Cc1nc(N)sc1-c1csc(Nc2ccc(Cl)cn2)n1	none
O=C(NCCc1ccccc1)c1cc(-c2ccco2)on1	RORa activator 69, SF-1 act 86
COc1ccc(S(=O)(=O)n2nc(-c3cc(OC)c(OC)c(OC)c3)cc2N)cc1OC	none
CC1(C)CC2(CCO1)N1CC3(C)CN2CC(C)(C1)C3=O (centres undefined)	none (no result: Jurkat viability, HEK293 NFkB inh, RORa activator, SF-1 act)
O=C(c1ccco1)N1CCN(c2ccc(Cl)cc2)CC1	RORa activator 98.2
COc1ccc(N=CC2=C(O)CC(C)(C)CC2=O)cc1	SF-1 act 87.2
CC1(C)CC(=O)C(C=Nc2ccc3c(c2)OCO3)=C(O)C1	RORa activator 65.4, SF-1 act 72.4
O=C(Nc1ccc2nc(-c3ccccc3)[nH]c2c1)c1ccco1	none (no result: Jurkat viability, HEK293 NFkB inh, RORa activator, SF-1 act)
O=C(Cn1cnc2ccccc2c1=O)c1ccc2c(c1)OCCO2	SF-1 act 75.1
